This passage reports MAP, Heart rate and IC50 results from ChEMBL document CHEMBL1123463, “Two stereoisomeric imidazoline derivatives: synthesis and optical and alpha 2-adrenoceptor activities” (J Med Chem, 1986).

One may read the IC50 as the concentration that inhibits the measured activity by half. A high value points to weaker potency in that assay.

Experiment [1] concerns Rattus norvegicus. Briefly: Maximal decrease of arterial blood pressure(MAP) after intravenous injection of compound at a dose of 5.61ug/kg in rats. It counts as functional. The gist of the method:
(§1)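 Male normotensive Wistar rats (200-350 g) anesthetized with ip sodium pentobarbitone 75.0 mg/kg; trachea cannulated, spontaneous breathing, rectal temperature ca. 37 °C. Arterial pressure recorded continuously. After ~20 min stabilization, single iv injection in saline (1 mL/kg; doses as hydrochloride), one injection per animal. Read-out: maximal fall in mean arterial pressure.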

Experiment [2] deals with Rattus norvegicus. Briefly: Maximal decrease of heart rate calculated as bradycardiac activity after intravenous injection of 5.61ug/kg in rats. The class given is functional. The gist of the method: (§2)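 Anesthetized male normotensive Wistar rats (200-350 g; ip sodium pentobarbitone 75.0 mg/kg), cannulated trachea, kept at ca. 37 °C rectal. Pulse rate recorded continuously; following ~20 min stabilization each rat received one iv dose in saline (1 mL/kg, expressed as hydrochloride). Maximal fall in heart rate measured.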

Experiment [3] deals with Rattus norvegicus. The experiment in a line: Maximal decrease of heart rate calculated as bradycardiac activity after intravenous injection of 3.16 ug/kg in rats. It counts as functional. The gist of the method: as §2
Experiment [4] addresses T1, Adrenergic receptor alpha-2 (Rattus norvegicus, UniProt P22086+P19328+P22909).
T1 sequence (P22086 whole entry): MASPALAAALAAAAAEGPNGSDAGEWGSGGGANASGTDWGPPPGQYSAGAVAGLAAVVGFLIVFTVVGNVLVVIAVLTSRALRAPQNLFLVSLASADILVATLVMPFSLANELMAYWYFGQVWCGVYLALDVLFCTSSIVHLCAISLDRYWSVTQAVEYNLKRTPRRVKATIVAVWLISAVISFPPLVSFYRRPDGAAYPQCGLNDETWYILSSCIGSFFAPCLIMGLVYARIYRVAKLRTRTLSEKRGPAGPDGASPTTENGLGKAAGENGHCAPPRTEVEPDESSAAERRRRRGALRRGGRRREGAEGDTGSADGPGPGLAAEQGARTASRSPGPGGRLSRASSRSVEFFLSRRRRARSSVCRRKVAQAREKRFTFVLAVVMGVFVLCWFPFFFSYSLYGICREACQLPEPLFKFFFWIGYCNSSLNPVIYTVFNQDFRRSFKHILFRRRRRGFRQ
T1 sequence (P19328 whole entry): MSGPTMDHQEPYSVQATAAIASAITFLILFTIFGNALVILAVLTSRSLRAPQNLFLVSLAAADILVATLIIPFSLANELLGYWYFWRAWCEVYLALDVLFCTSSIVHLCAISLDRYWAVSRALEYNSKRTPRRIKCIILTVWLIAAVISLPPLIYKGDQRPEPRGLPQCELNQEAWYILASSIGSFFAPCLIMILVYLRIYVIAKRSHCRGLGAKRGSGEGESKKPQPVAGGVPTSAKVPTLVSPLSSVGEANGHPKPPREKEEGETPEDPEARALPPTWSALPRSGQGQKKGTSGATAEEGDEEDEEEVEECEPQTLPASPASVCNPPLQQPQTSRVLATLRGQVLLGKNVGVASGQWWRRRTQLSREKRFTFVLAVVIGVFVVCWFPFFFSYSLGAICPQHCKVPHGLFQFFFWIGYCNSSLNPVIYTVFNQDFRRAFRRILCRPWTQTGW
T1 sequence (P22909 whole entry): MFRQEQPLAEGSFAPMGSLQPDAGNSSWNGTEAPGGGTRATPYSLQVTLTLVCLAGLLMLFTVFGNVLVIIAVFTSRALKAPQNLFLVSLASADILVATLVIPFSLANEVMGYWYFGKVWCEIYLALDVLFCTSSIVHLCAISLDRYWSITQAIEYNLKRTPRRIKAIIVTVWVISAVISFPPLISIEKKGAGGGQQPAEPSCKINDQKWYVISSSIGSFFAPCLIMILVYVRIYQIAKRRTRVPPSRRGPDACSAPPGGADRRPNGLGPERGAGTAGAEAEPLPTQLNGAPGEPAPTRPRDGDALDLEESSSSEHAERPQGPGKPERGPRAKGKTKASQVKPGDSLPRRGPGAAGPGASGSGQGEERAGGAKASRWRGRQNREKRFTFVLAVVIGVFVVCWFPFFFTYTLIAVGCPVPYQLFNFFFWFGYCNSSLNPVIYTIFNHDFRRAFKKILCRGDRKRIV
The experiment in a line: Compound was tested for its ability to inhibit specific binding of [3H]clonidine to alpha-2 adrenergic receptor in rat brain. The class given is tissue-based.

Experiment [5] deals with Rattus norvegicus. The experiment in a line: Maximal decrease of heart rate calculated as bradycardiac activity after intravenous injection of 1 ug/kg in rats. The class given is functional. The gist of the method:
as §2

Experiment [6] relates to Rattus norvegicus. The experiment in a line: Maximal decrease of heart rate calculated as bradycardiac activity after intravenous injection of 0.561 ug/kg in rats. It counts as functional. The gist of the method:
as §2

Experiment [7] relates to Rattus norvegicus. Briefly: Maximal decrease of heart rate calculated as bradycardiac activity after intravenous injection of 10 ug/kg in rats. It counts as functional. The gist of the method:
as §2

Experiment [8] has as its system Rattus norvegicus. Briefly: Maximal decrease of arterial blood pressure (MAP) after intravenous injection of compound at a dose of 1 ug/kg in rats. The class given is functional. The gist of the method: as §1
In experiment [9] the test system is Rattus norvegicus. Briefly: Maximal decrease of arterial blood pressure (MAP)after intravenous injection of compound at a dose of 0.561 ug/kg in rats. It counts as functional. The gist of the method: as §1
Experiment [10] deals with Rattus norvegicus. Briefly: Maximal decrease of arterial blood pressure (MAP) after intravenous injection of compound at a dose of 3.16 ug/kg in rats. It counts as functional. The gist of the method:
as §1

The subject of experiment [11] is Rattus norvegicus. Briefly: Maximal decrease of arterial blood pressure (MAP) after intravenous injection of compound at a dose of 10 ug/kg in rats. It counts as functional. The gist of the method: as §1
Experiment [12] has as its target T1, Adrenergic receptor alpha-2. Briefly: Compound was tested for its ability to inhibit specific binding of [3H]clonidine to alpha-2-adrenoceptor in rat brain. It counts as tissue-based.

On to `CC(Oc1c(Cl)cccc1Cl)C1=NCCN1.Cl` (racemic) [LOFEXIDINE HYDROCHLORIDE], for which the MAP was -48.8 mmHg in experiment [1]; -26.8 mmHg in [8]; -22.6 mmHg in [9]; -37.6 mmHg in experiment [10]; -54.2 mmHg in experiment [11]. Besides, the Heart rate in experiment [2] was -132; in [3] it was -137; in [5], -83; in [6], -52; in [7], -138. The IC50 in experiment [4] was 7.25 nM.
Take `CC(Oc1c(Cl)cccc1Cl)C1=NCCN1.Cl` (single isomer, unassigned; (+)) [LOFEXIDINE HYDROCHLORIDE]: the Heart rate is -36 in experiment [3], -7 in experiment [5] and -61 in experiment [7]. In addition, the 50% inhibitory concentration (IC50) in experiment [12] amounted to 43 nM. Also, the MAP in experiment [8] is -7.4 mmHg; in [10], -11.7 mmHg; in experiment [11], -10.6 mmHg.
In the case of `CC(Oc1c(Cl)cccc1Cl)C1=NCCN1.Cl` (stereo in doubt) [LOFEXIDINE HYDROCHLORIDE], the MAP is reported as -41.6 mmHg in experiment [1], -13.8 mmHg in experiment [8], -29.8 mmHg in experiment [10] and -53 mmHg in [11]. Moreover, the Heart rate in experiment [2] is on record as -96; in [3] it was -97; in experiment [5], -46; in [7], -134. The IC50 in experiment [12] was found to be 3.6 nM.
